Experimental data as given in ChEMBL document CHEMBL1135690, “Benzodiazepine receptor ligands. 7. Synthesis and pharmacological evaluation of new 3-esters of the 8-chloropyrazolo[5,1-c][1,2,4]benzotriazine 5-oxide. 3-(2-Thienylmethoxycarbonyl) derivative: an anxioselective agent in rodents” (J Med Chem, 2002).

Assays:
Mus musculus [1] = assay: Anxiolytic activity in mice using light-dark box and % time spent in light was reported at 100 mg/kg peroral dose; type: functional; settings: route oral
Method in brief: (§1)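 Male CD-1 mice (22–24 g) given drug po in 1% carboxymethylcellulose (10 mL/kg). Each mouse placed in the centre of the lighted area facing away from the dark compartment and allowed to explore for 5 min; time spent in the illuminated side and number of transfers between compartments recorded. Tests run between 10:00 and 15:00.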

Mus musculus [2] = assay: Anxiolytic activity in mice using light-dark box and no. of transfers between compartments were reported at 100 mg/kg peroral dose; type: functional; settings: route oral; method in brief: as §1
[3] = Displacement of [3H]Ro-151788 from rat GABA-A receptor alpha-5-beta-3-gamma-2 subunits expressed in HEK293 cells; type: cell-based
Method in brief: (§2)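 Recombinant rat GABA-A subtypes are stably expressed in HEK293 cells grown in MEM/EBSS with 10% FCS at 37 °C. Membranes are made in 10 mM potassium phosphate pH 7.4 and resuspended with 100 mM KCl. Incubation uses 1–2 nM [3H]Ro15-1788 with compound at 10^-9–10^-5 M (≥6 concentrations), 1 h at 4 °C. […] Ki comes from Cheng–Prusoff, n=5, in triplicate.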

[4] = target: GABA-A receptor; anion channel (Homo sapiens) (UniProt P14867+P47870+P18507+P28472+P48169+Q99928+Q9UN88+P34903+O00591+O14764+Q8N1C3+P18505+P78334+P47869+P31644+Q16445); assay: Percent inhibition [3H]Ro-151788 binding to Benzodiazepine receptor from bovine brain membrane at 10 uM; settings: Bos taurus, target entry is the homologue from another species
Mus musculus [5] = assay: Percent anticonvulsant activity against pentylenetetrazole (PTZ)-induced attacks at 3 mg/kg peroral dose; type: functional; settings: route oral
Method in brief: (§3)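 Male CD-1 mice dosed po in 1% carboxymethylcellulose, 30 min before PTZ (90 mg/kg sc, in 0.9% saline). Occurrence of clonic generalized convulsions noted over 30 min; χ² analysis vs control mice.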

Mus musculus [6] = assay: Motor coordination of mouse as number of falls in 30 sec was reported after 3 mg/kg peroral dose using rotarod test; type: functional; settings: route oral
Method in brief: (§4)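 Male CD-1 mice dosed po (suspension in 1% carboxymethylcellulose, 10 mL/kg). Rota rod turning at 24 rpm; falls from the rod counted over 30 s, 25 min after drug administration.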

[7] = target: GABA-A receptor; anion channel; design: species or system Bos taurus
Mus musculus [8] = assay: Percent anticonvulsant activity against pentylenetetrazole (PTZ)-induced attacks at 30 mg/kg peroral dose; type: functional; settings: route oral; method in brief: as §3
Mus musculus [9] = assay: Anxiolytic activity in mice using light-dark box and % time spent in light was reported at 3 mg/kg peroral dose; type: functional; settings: route oral; method in brief: as §1
Mus musculus [10] = assay: Motor coordination of mouse as number of falls in 30 sec was reported after 10 mg/kg peroral dose using rotarod test; type: functional; settings: route oral
Method in brief: (§5)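 Male CD-1 mice are dosed po in 1% CMC (flumazenil ip). Falls from a rota rod turning at 24 rpm are counted over 30 s, 25 min after drug administration, and compared with vehicle-treated mice. Means ± SEM.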

Mus musculus [11] = assay: Percent anticonvulsant activity against pentylenetetrazole (PTZ)-induced attacks at 10 mg/kg peroral dose; type: functional; settings: route oral; method in brief: as §3
Mus musculus [12] = assay: Anxiolytic activity in mice using light-dark box and no. of transfers between compartments were reported at 3 mg/kg peroral dose; type: functional; settings: route oral; method in brief: as §1
Mus musculus [13] = assay: Anxiolytic activity in mice using light-dark box and % time spent in light was reported at 10 mg/kg peroral dose; type: functional; settings: route oral; method in brief: as §1
Mus musculus [14] = assay: Motor coordination of mouse as number of falls in 30 sec was reported after 30 mg/kg peroral dose using rotarod test; type: functional; settings: route oral; method in brief: as §4
Mus musculus [15] = assay: Anxiolytic activity in mice using light-dark box and no. of transfers between compartments were reported at 10 mg/kg peroral dose; type: functional; settings: route oral; method in brief: as §1
Mus musculus [16] = assay: Percent anticonvulsant activity against pentylenetetrazole (PTZ)-induced attacks at 100 mg/kg peroral dose; type: functional; settings: route oral; method in brief: as §3
Mus musculus [17] = assay: Motor coordination of mouse as number of falls in 30 sec was reported after 100 mg/kg peroral dose using rotarod test; type: functional; settings: route oral; method in brief: as §4
Mus musculus [18] = assay: Motor coordination of mouse as number of falls in […] was reported after 10 mg/kg peroral dose using rotarod test; type: functional; settings: route oral
Mus musculus [19] = assay: Anxiolytic activity in mice using light-dark box and no. of transfers between compartments were reported at 30 mg/kg peroral dose; type: functional; settings: route oral; method in brief: as §1
Mus musculus [20] = assay: Anxiolytic activity in mice using light-dark box and % time spent in light was reported at 30 mg/kg peroral dose; type: functional; settings: route oral; method in brief: as §1
[21] = Anticonvulsant activity electroshock induced convulsions and % lethality obtained at dose of 10 mg/kg; settings: mouse, in vivo
Mus musculus [22] = assay: Motor coordination of mouse as number of falls in 30 sec was reported after 1 mg/kg peroral dose using rotarod test; type: functional; settings: route oral; method in brief: as §5
Mus musculus [23] = assay: Anxiolytic activity in mice using light-dark box and % time spent in light was reported at 1 mg/kg peroral dose; type: functional; settings: route oral
Method in brief: (§6)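 Light-dark box in male CD-1 mice. Ligands are given po in 1% CMC, flumazenil ip. Each mouse is placed in the centre of the lit area facing away from the dark one and explores for 5 min. Time in the illuminated side and number of transfers between compartments are recorded. Means ± SEM.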

Mus musculus [24] = assay: Motor coordination of mouse as number of falls in 30 sec was reported after 0.3 mg/kg peroral dose using rotarod test; type: functional; settings: route oral; method in brief: as §5
[25] = Displacement of [3H]-Ro-15-1788 from rat GABA-A receptor alpha-2-beta-2-gamma-2 subunits expressed in HEK293 cells; type: cell-based; method in brief: as §2
Mus musculus [26] = assay: Anxiolytic activity in mice using light-dark box and no. of transfers between compartments were reported at 0.3 mg/kg peroral dose; type: functional; settings: route oral; method in brief: as §6
Mus musculus [27] = assay: Anxiolytic activity in mice using light-dark box and no. of transfers between compartments were reported at 1 mg/kg peroral dose; type: functional; settings: route oral; method in brief: as §6
Mus musculus [28] = assay: Percent anticonvulsant activity against pentylenetetrazole (PTZ)-induced attacks at 1 mg/kg peroral dose; type: functional; settings: route oral
Method in brief: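 Male CD-1 mice are dosed po in 1% CMC (flumazenil ip). PTZ (90 mg/kg sc, in 0.9% saline) is injected 30 min later. Clonic generalized convulsions are scored over 30 min, with % protection compared with controls by χ2 analysis.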

CCOC(=O)c1ncn2c1CN(C)C(=O)c1cc(F)ccc1-2.O=C(OCc1cccs1)c1cnn2c1n[n+]([O-])c1ccc(Cl)cc12
Activity (Mus musculus [1]): 124.08%
No. of transfers (Mus musculus [2]): 23

Cc1ccc(-c2nc3ccc(C)cn3c2CC(=O)N(C)C)cc1 [ZOLPIDEM]
Ki [3]: > 1000 nM

O=C(Cc1cnn2c1n[n+]([O-])c1ccc(Cl)cc12)OCc1ccsc1
inhibition [4]: 45%

CN1C(=O)CN=C(c2ccccc2)c2cc(Cl)ccc21.O=C(OCc1cccs1)c1cnn2c1n[n+]([O-])c1ccc(Cl)cc12
Activity (Mus musculus [5]): 50%
No. of falls (Mus musculus [6]): 0.3

CC(C)OC(=O)c1cnn2c1n[n+]([O-])c1ccc(Cl)cc12
inhibition [4]: 97%
Ki [7]: 272 nM

O=C(Cc1cnn2c1n[n+]([O-])c1ccc(Cl)cc12)OCc1cccs1
inhibition [4]: 35%

COc1ccccc1COC(=O)c1cnn2c1nnc1ccc(Cl)cc12
inhibition [4]: 97%
Ki [7]: 1.7 nM

O=C(OCc1ccsc1)c1cnn2c1n[n+]([O-])c1ccc(Cl)cc12 [listing 1 of 2 here]
Activity (Mus musculus [8]): 9%
Activity (Mus musculus [5]): 30%
Activity (Mus musculus [9]): 110.3%
Ki [7]: 13.3 nM
No. of falls (Mus musculus [10]): 0.36
Activity (Mus musculus [11]): 18.2%
No. of transfers (Mus musculus [12]): 15.7
Activity (Mus musculus [13]): 91.84%
No. of falls (Mus musculus [14]): 0.27
No. of transfers (Mus musculus [15]): 16
No. of falls (Mus musculus [6]): 0.2

O=C(OCc1ccoc1)c1cnn2c1n[n+]([O-])c1ccc(Cl)cc12 [listing 1 of 2 here]
inhibition [4]: 96%

O=C(OCc1ccco1)c1cnn2c1n[n+]([O-])c1ccc(Cl)cc12 [listing 1 of 2 here]
Activity (Mus musculus [8]): 7.7%
Activity (Mus musculus [1]): 96.16%
Activity (Mus musculus [16]): 27.3%
No. of transfers (Mus musculus [2]): 14
No. of falls (Mus musculus [17]): 0.45
Ki [7]: 24.4 nM
Activity (Mus musculus [11]): 27.3%
No. of falls (Mus musculus [18]): 0.27
No. of transfers (Mus musculus [19]): 18.6
Activity (Mus musculus [20]): 125.02%
Activity (Mus musculus [13]): 96.8%
No. of falls (Mus musculus [14]): 0.08
No. of transfers (Mus musculus [15]): 15.71

O=C(CC1C=NN2c3cc(Cl)ccc3[N+]([O-])=NC12)Oc1ccccc1Cl (configuration not stated)
inhibition [4]: 87%
Ki [7]: 489 nM

CN1C(=O)CN=C(c2ccccc2)c2cc(Cl)ccc21 [DIAZEPAM]
mortality [21]: 0%
Activity (Mus musculus [5]): 100%
Activity (Mus musculus [9]): 243.2%
No. of falls (Mus musculus [22]): 0.78
No. of transfers (Mus musculus [12]): 16.5
Activity (Mus musculus [23]): 159.3%
No. of falls (Mus musculus [24]): 0.39
Ki [25]: 7.8 nM
No. of transfers (Mus musculus [26]): 22
No. of transfers (Mus musculus [27]): 23.2
Activity (Mus musculus [28]): 93.8%
No. of falls (Mus musculus [6]): 1.6
Ki [3]: 9.8 nM

O=C(OCC1CCOC1)c1cnn2c1n[n+]([O-])c1ccc(Cl)cc12 (configuration not stated)
inhibition [4]: 85%
Ki [7]: 680 nM

COc1ccccc1COC(=O)Cc1cnn2c1n[n+]([O-])c1ccc(Cl)cc12
inhibition [4]: 50%

COc1ccccc1OC(=O)CC1C=NN2c3cc(Cl)ccc3[N+]([O-])=NC12 (configuration not stated)
inhibition [4]: 88%
Ki [7]: 171 nM

CN1C(=O)CN=C(c2ccccc2)c2cc(Cl)ccc21.O=C(OCc1ccsc1)c1cnn2c1n[n+]([O-])c1ccc(Cl)cc12
No. of falls (Mus musculus [10]): 0.55
Activity (Mus musculus [11]): 100%
Activity (Mus musculus [13]): 149.16%
No. of transfers (Mus musculus [15]): 27.9

O=C(OCc1cccs1)c1cnn2c1n[n+]([O-])c1ccc(Cl)cc12
inhibition [4]: 93%

CCOC(=O)Cc1cnn2c1n[n+]([O-])c1ccc(Cl)cc12
inhibition [4]: 53%

CC(OC(=O)c1cnn2c1n[n+]([O-])c1ccc(Cl)cc12)c1ccccc1 (configuration not stated)
inhibition [4]: 95%
Ki [7]: 138 nM

O=C(OCc1ccco1)c1cnn2c1n[n+]([O-])c1ccc(Cl)cc12 [listing 2 of 2 here]
inhibition [4]: 100%

O=C(OCc1cccs1)c1cnn2c1nnc1ccc(Cl)cc12
inhibition [4]: 96%
Ki [7]: 6.26 nM

O=C(Cc1cnn2c1n[n+]([O-])c1ccc(Cl)cc12)OCc1ccccc1
inhibition [4]: 32%

CN1C(=O)CN=C(c2ccccc2)c2cc(Cl)ccc21.O=C(OCc1ccoc1)c1cnn2c1n[n+]([O-])c1ccc(Cl)cc12
No. of falls (Mus musculus [10]): 0.44
Activity (Mus musculus [11]): 88.9%

CN1C(=O)CN=C(c2ccccc2)c2cc(Cl)ccc21.O=C(OCc1ccco1)c1cnn2c1n[n+]([O-])c1ccc(Cl)cc12
No. of falls (Mus musculus [10]): 1.55
Activity (Mus musculus [11]): 88.9%
Activity (Mus musculus [13]): 142.02%
No. of transfers (Mus musculus [15]): 27.1

Cc1ccccc1OC(=O)CC1C=NN2c3cc(Cl)ccc3[N+]([O-])=NC12 (configuration not stated)
inhibition [4]: 70%

O=C(OCc1ccoc1)c1cnn2c1n[n+]([O-])c1ccc(Cl)cc12 [listing 2 of 2 here]
Activity (Mus musculus [8]): 30%
Activity (Mus musculus [1]): 127.18%
Activity (Mus musculus [5]): 0%
Activity (Mus musculus [16]): 36.4%
No. of transfers (Mus musculus [2]): 19.7
No. of falls (Mus musculus [17]): 0.18
Ki [7]: 11.4 nM
No. of falls (Mus musculus [10]): 0.2
Activity (Mus musculus [11]): 20%
No. of transfers (Mus musculus [19]): 20.4
Activity (Mus musculus [20]): 132.27%
Activity (Mus musculus [13]): 118.95%
No. of falls (Mus musculus [14]): 0.1
No. of transfers (Mus musculus [15]): 16.57
No. of falls (Mus musculus [6]): 0.14

O=C(OCc1ccncc1)c1cnn2c1n[n+]([O-])c1ccc(Cl)cc12
inhibition [4]: 100%
Ki [7]: 44 nM

CCOC(=O)c1ncn2c1CN(C)C(=O)c1cc(F)ccc1-2.CN1C(=O)CN=C(c2ccccc2)c2cc(Cl)ccc21
Activity (Mus musculus [1]): 107%
Activity (Mus musculus [16]): 20%
No. of transfers (Mus musculus [2]): 15.6
No. of falls (Mus musculus [17]): 0.4
No. of transfers (Mus musculus [19]): 23
Activity (Mus musculus [20]): 154.8%

COc1ccccc1COC(=O)C1C=NN2c3cc(Cl)ccc3[N+]([O-])=NC12 (configuration not stated)
inhibition [4]: 100%
Ki [7]: 1 nM

O=C(OCc1ccsc1)c1cnn2c1n[n+]([O-])c1ccc(Cl)cc12 [listing 2 of 2 here]
inhibition [4]: 97%

O=C(Cc1cnn2c1n[n+]([O-])c1ccc(Cl)cc12)Oc1ccccc1
inhibition [4]: 79%
